Experimental data pooled from the literature.
Compare with care: the assays were run in different laboratories.
Matrix: plasma

`COc1ccc(N(Cc2csc(-c3ccccc3)n2)C(=O)CCCCCC(=O)NO)cc1` has a Cmax of 4.73 ng/mL (female Sprague-Dawley rat; oral, 30 mg/kg).
`CCOc1c([C@H](C)n2nc(C)c3c(N)ncnc32)cc(Cl)c(F)c1[C@@H]1CNC(=O)C1` gave a Cmax of 666 ng/mL (male Sprague-Dawley rat; oral, 2 mg/kg, single dose).
With `O=C1CCC(N2Cc3cc(C4CCN(Cc5ccccc5)CC4)ccc3C2=O)C(=O)N1` (stereo not drawn) the Cmax was 72.7 ng/mL (male Sprague-Dawley rat; oral, 3 mg/kg).
The Cmax of `C1=C/COCc2cc(ccc2OCCN2CCCC2)Nc2nccc(n2)-c2cccc(c2)COC/1` is reported as 333 ng/mL (male Sprague-Dawley rat; oral, 36 mg/kg).
`C=CC(=O)N1CCC([C@@H]2CCNc3c(C(N)=O)c(-c4ccc(Oc5ccccc5)cc4)nn32)CC1` has a Cmax of 426 ng/mL (Sprague-Dawley rat; oral, 16 mg/kg).
The Cmax of `C[C@H]1Oc2cc(cnc2N)-c2c(nn(C)c2C#N)CN(C)C(=O)c2ccc(F)cc21` is reported as 468 ng/mL (male Sprague-Dawley rat; oral, 10 mg/kg, single dose).
The Cmax of `[2H]C([2H])([2H])NC(=O)c1cc(Oc2ccc(NC(=O)Nc3ccc(Cl)c(C(F)(F)F)c3)cc2)ccn1` is reported as 7420 ng/mL (rat; oral, 40 mg/kg, single dose).
`C=CC(=O)N1CCC[C@@H](n2nc(-c3ccc(Oc4ccccc4)cc3)c3c(N)ncnc32)C1` gave a Cmax of 84.4 ng/mL (rat; oral, 40 mg/kg).
The Cmax of `COc1nc(-c2cccc(-c3ccccc3)c2C)ccc1CNCCNC(=O)CCCCCCCCCCC(=O)N1CCN(CCNC(=O)c2cc3c(=O)n4cccc(C)c4nc3n(CCc3cccs3)c2=N)CC1` is reported as 20.2 ng/mL (male Sprague-Dawley rat; oral, 40 mg/kg).
`CONC(=O)c1cccc2c1cc(C)n2-c1nc2c(c(NCc3ccccc3)n1)CCCN2` has a Cmax of 28.2 ng/mL (male Sprague-Dawley rat; intravenous, 1 mg/kg, single dose).
With `CCCCC(=O)Nc1ccc(-c2ccc3ncn(CCC)c(=O)c3c2)cn1` the Cmax was 966 ng/mL (male rat; oral, 10 mg/kg).
For `COc1cc(-c2cc(C(C)=O)n3ccccc23)c(OC)cc1Cn1ccnc1`, the Cmax was 876 ng/mL (male Sprague-Dawley rat; oral, 5 mg/kg).
With `CCN(CC)Cc1ccc2cc(COC(=O)Nc3ccc(C(=O)NO)cc3)ccc2c1` the Cmax was 2650 ng/mL (male Sprague-Dawley rat; oral, 10 mg/kg).
With `CC[C@H](C)[C@H](NC(=O)[C@@H]1CCCN1C(=O)CNC(=O)[C@H](Cc1ccccc1)NC(=O)[C@H](CC(N)=O)NC(=O)[C@H](CC(N)=O)NC(=O)[C@H](CO)NC(=O)[C@H](CO)NC(=O)[C@H](Cc1c[nH]cn1)NC(=O)[C@H](CCCNC(=N)N)NC(=O)[C@H](CC(C)C)NC(=O)[C@H](Cc1ccccc1)NC(=O)[C@H](CCC(=O)O)NC(=O)[C@H](C)NC(=O)[C@H](CC(C)C)NC(=O)[C@H](CCCNC(=N)N)NC(=O)[C@H](CCC(N)=O)NC(=O)[C@@H](NC(=O)[C@H](C)NC(=O)[C@@H]1CSSC[C@H](NC(=O)[C@H](CCCCN)NC(=O)CC[C@H](NC(=O)CCCCCCCCCCCCCCCCCCC(=O)O)C(=O)O)C(=O)N[C@@H](CC(N)=O)C(=O)N[C@@H]([C@@H](C)O)C(=O)N[C@@H](C)C(=O)N[C@@H]([C@@H](C)O)C(=O)N1)[C@@H](C)O)C(=O)N[C@@H](CC(C)C)C(=O)N1CCC[C@H]1C(=O)N1CCC[C@H]1C(=O)N[C@H](C(=O)N[C@@H](CC(N)=O)C(=O)N[C@H](C(=O)NCC(=O)N[C@@H](CO)C(=O)N[C@@H](CC(N)=O)C(=O)N[C@H](C(=O)N1CCC[C@H]1C(N)=O)[C@@H](C)O)C(C)C)[C@@H](C)O` the Cmax was 98.8 nM (male Sprague-Dawley rat; subcutaneous, 30 nmol/kg, single dose).
The Cmax of `CCCCCCCCCC(=O)N[C@@H](Cc1c[nH]c2ccccc12)C(=O)N[C@H](CC(N)=O)C(=O)N[C@@H](CC(=O)O)C(=O)N[C@@H]1C(=O)NCC(=O)N[C@@H](CCCN)C(=O)N[C@@H](CC(=O)O)C(=O)N[C@H](C)C(=O)N[C@@H](CC(=O)O)C(=O)NCC(=O)N[C@H](CO)C(=O)N[C@@H]([C@H](C)CC(=O)O)C(=O)N[C@@H](CC(=O)c2ccccc2N)C(=O)O[C@@H]1C` is reported as 205000 ng/mL (male Wistar rat; subcutaneous, 125 mg/kg, single dose).
